An excerpt weighted towards active compounds, which were near 4.7% of everything screened.
ADAM10 inh: inhibits human ADAM10; inhibition, % at 7 µM; actives 0.62% (n = 370,000); recombinant ADAM10, EDANS/DABCYL FRET peptide cleavage, 3 h;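 active = inhibition above a per-campaign cutoff equal to the mean of compounds falling between control-based bounds plus 3 SD, cut at about 20% in these data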;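 also: 0% = DMSO wells while the 100% control is not disclosed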
ADAM17 inh: inhibitors of human ADAM17; recombinant ADAM17, EDANS/DABCYL FRET peptide cleavage; inhibition, % at 6.95 µM; actives 0.83% (n = 370,000); AID 720648; P78536;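 active = inhibition above the mean of compounds lying between control limits plus 3 SD, set per campaign, cut at about 8.5% in these data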;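 also: 0% = DMSO-only wells as the low control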
Target sequence (P78536 215-824 limits assumed): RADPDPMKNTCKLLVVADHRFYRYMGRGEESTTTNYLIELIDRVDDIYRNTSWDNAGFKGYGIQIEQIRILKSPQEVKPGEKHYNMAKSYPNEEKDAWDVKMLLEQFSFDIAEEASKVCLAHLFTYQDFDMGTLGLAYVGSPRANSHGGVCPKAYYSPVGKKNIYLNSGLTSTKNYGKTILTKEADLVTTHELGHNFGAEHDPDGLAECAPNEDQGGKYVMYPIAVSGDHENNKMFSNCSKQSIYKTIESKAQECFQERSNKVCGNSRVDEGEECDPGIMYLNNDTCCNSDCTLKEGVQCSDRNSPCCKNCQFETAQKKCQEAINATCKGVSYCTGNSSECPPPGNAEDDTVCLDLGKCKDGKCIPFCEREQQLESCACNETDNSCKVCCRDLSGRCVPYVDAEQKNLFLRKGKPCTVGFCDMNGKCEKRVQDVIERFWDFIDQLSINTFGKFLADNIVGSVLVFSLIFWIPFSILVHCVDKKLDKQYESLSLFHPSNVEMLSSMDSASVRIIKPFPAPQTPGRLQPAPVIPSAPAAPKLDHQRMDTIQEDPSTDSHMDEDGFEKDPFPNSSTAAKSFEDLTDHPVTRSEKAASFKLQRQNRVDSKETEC
MPTP inh: permeability transition pore inhibition; isolated mouse mitochondria, Ca2+ swelling absorbance, 30 min; actives 1.4% (n = 360,000); inhibition, % at 10 µM;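 active = inhibition of 50% or more, scaled per plate between neutral and stimulator controls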;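 also: 0% = DMSO wells given calcium and 100% = 1 mM EGTA wells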
MT1-MMP act inh: inhibitors of human MT1-MMP activation; P50281; GFP/RFP ratio change, % at 20 µM; actives 0.061% (n = 360,000); HT1080 RFP-PRO-GFP cells, GFP/RFP ratio fluorescence, overnight; percent of plate control window, DMSO zero;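 active = GFP/RFP ratio change of at least 30% with cell ATP level not reduced by more than half and red fluorescence within 50% of control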
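Test system: HT1080 cells expressing an RFP-PRO-GFP fluorescent reporter construct / Compound dosing: single-point 20 µM compound, 1% DMSO / Schedule: cells overnight before dosing, compound overnight, 37 °C, 5% CO2 / Evaluation: GFP/RFP fluorescence ratio / Control set: DMSO and RFP-L50D-GFP cell wells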
SKN-1 block: inhibitors of C. elegans SKN-1; C. elegans VP596 Pgst-4::GFP/RFP ratio, acrylamide-induced, 24 h; inhibition, % at 21.8 µM; actives 0.49% (n = 360,000); AID 624304;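 active = interference check ratio from 0.5 to 1.5 plus GFP to RFP signal ratio inhibition reaching or exceeding a fixed threshold, cut at about 30% in these data, passing the limit was not always enough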
NR3A LBD binder: modulators (binders) of human NR3A ligand-binding domain | NR3A LBD differential scanning fluorimetry, Tm shift; 0% = protein alone, 100% = glycine-bound protein | Tm shift relative to glycine control, % at 25 µM | actives 2.5% (n = 340,000) | AID 1259313;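 active = melting temperature shift of at least 10% of the positive control shift, at one fixed dose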
ADAM10 confirm: confirmation of inhibitors of human ADAM10; shares compounds with ADAM10 inh; ADAM10 QFRET peptide cleavage, EDANS fluorescence; inhibition, % at 6.95 µM; actives 1% (n = 2,100);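 active = inhibition above about 20% chosen separately for each screening run, limit read from the data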;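 also: 0% = DMSO wells and 100% = marimastat wells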
ADAM17 counter: inhibits human ADAM17 in ADAM10 exosite counter-screen | shares compounds with ADAM10 inh | ADAM17 QFRET peptide cleavage, EDANS fluorescence | inhibition, % at 6.95 µM | actives 0.5% (n = 2,100) | AID 743214;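 active = mean triplicate inhibition above the solvent-only control wells' mean plus 3 SD, cut at about 12% in these data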;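 also: 0% = DMSO wells and 100% = marimastat wells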
The depositor's hits bear a star; nt = not tested or not shown.

SMILES | ADAM10 inh | ADAM17 inh | MPTP inh | MT1-MMP act inh | SKN-1 block | NR3A LBD binder | ADAM10 confirm | ADAM17 counter
Cc1ccc(OCc2n[nH]c(=S)n2C2CCCCC2)cc1 | 11 | 5 | 1 | -5 | -2 | 0 | nt | nt
COC(=O)[C@]12C[C@H](CC(=O)NCc3cccc(C(F)(F)F)c3)C(=O)N(Cc3cccc4ccccc34)C1=C[C@H](C(C)C)O[C@@H]2C1CC1 | 25* | 3 | nt | nt | nt | nt | 10 | 3
COc1cccc(C(O)c2nc(-c3ccccc3C)cs2)c1 (configuration not stated) | 20* | 8 | 2 | 3 | 16 | nt | 1 | 0
COc1ccc(N(CC(=O)NC2CCCC2)C(=O)Cn2nnc(-c3ccc(F)cc3)n2)cc1OC | nt | nt | 0 | -2 | -4 | -1 | nt | nt
Clc1ccc(CN2CCN(N=Cc3c4ccccc4cc4ccccc34)CC2)cc1 | -13 | 3 | nt | nt | nt | nt | nt | nt
CC1CN(S(=O)(=O)c2cccc(C(=O)OCC(=O)c3cccs3)c2)CC(C)O1 (configuration not stated) | -8 | -4 | 0 | 1 | -5 | -2 | nt | nt
COC(=O)C1=C(C)NC(C)=C(C(=O)OCC2CCCO2)C1c1ccc(Cl)c([N+](=O)[O-])c1 (configuration not stated) | 26* | 4 | -1 | -6 | 12 | nt | 2 | 1
C[C@@H]1CCCCO[C@H](CN(C)C(=O)Nc2ccc(F)cc2)[C@@H](C)CN([C@H](C)CO)C(=O)c2cc(NC(=O)c3ccccc3)ccc2O1 | 23* | 3 | -2 | 4 | -2 | nt | 3 | 0
Cc1ccc(S(=O)(=O)Nc2ccc(NC(=O)Nc3ccc(F)cc3F)cc2)cc1 | 20* | 8 | 42 | -18 | -6 | 29* | 4 | 1
CCOC(=O)C1=C(COC(=O)/C=C/c2ccc(OCC)c(OC)c2)NC(=O)NC1C (configuration not stated) | -125 | -42 | 0 | 11 | 1 | -2 | nt | nt
COc1ccc(/C=C/C(=O)NCCc2nc3ccccc3[nH]2)cc1 | 3 | 0 | 1 | 4 | -10 | -2 | nt | nt
NS(=O)(=O)c1ccc(CCNc2nn3c(-c4cccc(OC(F)(F)F)c4)cnc3s2)cc1 | 21* | 6 | 3 | -1 | 17 | nt | 5 | 1
C/C(=N\OCC(=O)Nc1ccc(OC(F)(F)F)cc1)c1ccc2c(c1)OCCO2 | 20* | 7 | 4 | -3 | 4 | -4 | 8 | 2
O=C(NC1CCSc2ccccc21)c1cccc(Cl)c1 (configuration not stated) | 4 | 4 | 0 | 0 | -9 | 1 | nt | nt
CC(=O)N/C(=C\c1ccccc1)C(=O)OCCCOC(=O)/C(=C/c1ccccc1)NC(C)=O | -8 | -3 | 0 | 5 | 0 | 0 | nt | nt
N#Cc1cccc(C(=O)Nc2cccc(S(=O)(=O)N3CCCC3)c2)c1 | -6 | 5 | 0 | 0 | 11 | 2 | nt | nt
O=C(COC(=O)COc1ccc(Br)cc1)Nc1cccnc1Cl | 7 | 1 | 0 | 5 | -5 | 0 | nt | nt
Cc1ccc(OCC(=O)OCC(=O)NC2CCCCCC2)cc1C | -15 | -3 | 1 | nt | -3 | nt | nt | nt
Cc1ccc(NC(=O)CN2CCN(c3nc(-c4ccccc4)cs3)CC2)cc1C | 22* | 7 | nt | nt | nt | nt | 7 | 2
CCc1ccc(N=Nc2ccc(O)c3[nH]cnc23)cc1 | 24* | 7 | 3 | -104 | 6 | -6 | 2 | 1
CCOc1ccc(C2=C(C=C(C#N)C#N)C(c3ccccc3)c3ccccc3O2)cc1 (configuration not stated) | -2 | -3 | 22 | -4 | -8 | -5 | nt | nt
C=CCNc1nc(Cl)nc(Nc2ccc(OC)cc2)n1 | 3 | -2 | -1 | -2 | 2 | -17 | nt | nt
Cn1nnc(NC(=O)c2ccc(C(C)(C)C)cc2)n1 | 35* | -1 | 1 | 1 | 6 | 0 | 2 | 1
Cc1ccc(NC(=S)N(CCCN2CCOCC2)Cc2cccs2)c(C)c1 | -3 | -5 | -2 | 2 | 16 | 0 | nt | nt
CN(C)CCCSc1nc2ccccc2s1 | -2 | 2 | -3 | -6 | 3 | 1 | nt | nt
SMILES | ADAM10 inh | ADAM17 inh | MPTP inh | MT1-MMP act inh | SKN-1 block | NR3A LBD binder | ADAM10 confirm | ADAM17 counter
COC(=O)C1=C(C)N(Cc2ccc(Cl)cc2)C(=S)NC1c1cccc(OC)c1 (configuration not stated) | 22* | 7 | nt | nt | nt | nt | 4 | 2
O=C(Nc1cc(Cl)ccc1-n1cncn1)c1cccc(S(=O)(=O)N2CCOCC2)c1 | 93* | -5 | 1 | -1 | -2 | 1 | -1 | 0
Cc1ccc(-c2noc(CCC(=O)NCCN3CCN(Cc4ccccc4)CC3)n2)cc1 | 3 | -4 | 3 | nt | 5 | 0 | nt | nt
CCOc1ccc(/C=N/NC(=O)Cc2csc(Nc3cccc(C(F)(F)F)c3)n2)c(OCC)c1 | 20* | 8 | 2 | -3 | 8 | 10* | 12 | 3
CCCN(C)C1CN(Cc2cn(Cc3ccc(Cl)cc3)nn2)S(=O)(=O)C1 (configuration not stated) | -7 | -1 | 1 | 3 | 5 | nt | nt | nt
COc1ccc(C(=O)O/N=C(\N)c2ccccc2)cc1OC | -6 | 1 | 0 | -4 | -5 | -4 | nt | nt
CCn1cc(C(=O)NC2CCCCC2)c(=O)c2ccc(C)nc21 | 4 | -2 | 2 | 3 | 18 | -3 | nt | nt
O=c1[nH]cc(S(=O)(=O)N2CCN(c3ccccc3F)CC2)c(=O)[nH]1 | -10 | -5 | 1 | 2 | -2 | nt | nt | nt
CC(C)(C)OC(=O)[C@H](Cc1ccccc1)NC(=O)c1nc[nH]c1C(=O)N1CCN(c2ccccc2)CC1 | 22* | 7 | 0 | -1 | 9 | -3 | 5 | 2
O=C(CCn1c(=O)oc2ccccc21)N1CCN(C(c2ccccc2)c2ccccc2)CC1 | 27* | 4 | -2 | -8 | 7 | 0 | 3 | 2

High-throughput results from PubChem.
